{"source": "ChEMBL document CHEMBL1649579", "about": "“A novel tryptophanyl-tRNA synthetase gene confers high-level resistance to indolmycin” (2009)", "assay_type_in_all_cases": "functional", "key": {"[1]": {"system": "Streptomyces coelicolor", "test": "Antimicrobial activity against wild-type Streptomyces coelicolor after 48 hrs", "outline": "(§1)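 Indolmycin MIC on Difco nutrient agar containing the indicated indolmycin concentrations. Spores are grown at 30C for 48 h. MIC is the lowest indolmycin concentration that prevents growth after 2 days.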"}, "[2]": {"system": "Streptomyces coelicolor", "test": "Antimicrobial activity against trpRS1 deficient Streptomyces coelicolor B725 after 48 hrs", "conditions": "B725, 48 h", "outline": "as §1"}, "[3]": {"system": "Streptomyces coelicolor", "test": "Antimicrobial activity against Streptomyces coelicolor B725 harboring trpRS1 ORF after 48 hrs", "conditions": "B725, 48 h", "outline": "(§2)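 Agar MIC in S. coelicolor trpRS1-null strain B725. Each ORF is cloned into pIJ10257 under the constitutive ermE* promoter for equalized expression. Growth is on Difco nutrient agar with indolmycin at the indicated concentrations, 30C, 48 h. MIC is the concentration that inhibits growth.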"}, "[4]": {"system": "Streptomyces avermitilis", "test": "Antimicrobial activity against Streptomyces avermitilis harboring trpRS1 homolog after 48 hrs", "outline": "as §1"}, "[5]": {"system": "Streptomyces griseus", "test": "Antimicrobial activity against Streptomyces griseus after 48 hrs", "outline": "as §1"}, "[6]": {"system": "Streptomyces coelicolor", "test": "Antimicrobial activity against Streptomyces coelicolor B725 harboring trpRS2 ORF after 48 hrs", "conditions": "B725, 48 h", "outline": "as §2"}, "[7]": {"system": "Streptomyces coelicolor", "test": "Antimicrobial activity against Streptomyces coelicolor B725 harboring trpRS2 L9F mutant ORF after 48 hrs", "conditions": "B725, 48 h", "outline": "as §2"}, "[8]": {"system": "Streptomyces coelicolor", "test": "Antimicrobial activity against Streptomyces coelicolor B725 harboring trpRS2 H48Q mutant ORF after 48 hrs", "conditions": "B725, 48 h", "outline": "as §2"}, "[9]": {"system": "Streptomyces coelicolor", "test": "Antimicrobial activity against Streptomyces coelicolor B725 harboring trpRS2 H48N mutant ORF after 48 hrs", "conditions": "B725, 48 h", "outline": "as §2"}, "[10]": {"system": "Streptomyces coelicolor", "test": "Antimicrobial activity against Streptomyces coelicolor B725 harboring trpRS2 Q13K mutant ORF after 48 hrs", "conditions": "B725, 48 h", "outline": "as §2"}, "[11]": {"system": "Streptomyces coelicolor", "test": "Antimicrobial activity against Streptomyces coelicolor B725 harboring trpRS2 L9F/Q13K mutant ORF after 48 hrs", "conditions": "B725, 48 h", "outline": "as §2"}, "[12]": {"system": "Streptomyces coelicolor", "test": "Antimicrobial activity against Streptomyces coelicolor B725 harboring trpRS2 L9F/H48Q mutant ORF after 48 hrs", "conditions": "B725, 48 h", "outline": "as §2"}, "[13]": {"system": "Streptomyces coelicolor", "test": "Antimicrobial activity against Streptomyces coelicolor B725 harboring trpRS2 locus after 48 hrs", "conditions": "B725, 48 h", "outline": "(§3)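 Agar MIC in trpRS1-null S. coelicolor B725 carrying the trpRS2 locus (93 nt upstream to 96 nt downstream of the ORF, with or without point mutations) […]. Plates are Difco nutrient agar with indicated indolmycin levels, read for growth after 48 h at 30C.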"}, "[14]": {"system": "Streptomyces coelicolor", "test": "Antimicrobial activity against Streptomyces coelicolor B725 harboring trpRS2 C(-17)A locus after 48 hrs", "conditions": "B725, 48 h", "outline": "as §3"}, "[15]": {"system": "Streptomyces coelicolor", "test": "Antimicrobial activity against Streptomyces coelicolor B725 harboring trpRS2 C(-17)A/L9F locus after 48 hrs", "conditions": "B725, 48 h", "outline": "as §3"}, "[16]": {"system": "Streptomyces coelicolor", "test": "Antimicrobial activity against Streptomyces coelicolor B725 harboring trpRS2 C(-17)A/H48Q locus after 48 hrs", "conditions": "B725, 48 h", "outline": "as §3"}, "[17]": {"system": "Streptomyces coelicolor", "test": "Antimicrobial activity against Streptomyces coelicolor B725 harboring trpRS2 G(-13)T locus after 48 hrs", "conditions": "B725, 48 h", "outline": "as §3"}, "[18]": {"system": "Streptomyces coelicolor", "test": "Antimicrobial activity against Streptomyces coelicolor B725 harboring trpRS2 G(-13)T/L9F locus after 48 hrs", "conditions": "B725, 48 h", "outline": "as §3"}, "[19]": {"system": "Streptomyces coelicolor", "test": "Antimicrobial activity against Streptomyces coelicolor B725 harboring trpRS2 G(-13)T/H48Q locus after 48 hrs", "conditions": "B725, 48 h", "outline": "as §3"}, "[20]": {"system": "Streptomyces coelicolor", "test": "Ratio of MIC for Streptomyces coelicolor B725 harboring trpRS2 ORF to MIC for Streptomyces coelicolor B725", "outline": "(§4)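 Fold increase is the indolmycin MIC of each construct-bearing B725 strain (ermE* promoter) divided by the MIC of the parent trpRS1-null B725. Both MICs come from Difco nutrient agar plates containing indolmycin, read for growth after 2 days at 30C.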"}, "[21]": {"system": "Streptomyces coelicolor", "test": "Ratio of MIC for Streptomyces coelicolor B725 harboring trpRS2 L9F mutant ORF to MIC for Streptomyces coelicolor B725", "outline": "as §4"}, "[22]": {"system": "Streptomyces coelicolor", "test": "Ratio of MIC for Streptomyces coelicolor B725 harboring trpRS2 H48Q mutant ORF to MIC for Streptomyces coelicolor B725", "outline": "as §4"}, "[23]": {"system": "Streptomyces coelicolor", "test": "Ratio of MIC for Streptomyces coelicolor B725 harboring trpRS2 H48N mutant ORF to MIC for Streptomyces coelicolor B725", "outline": "as §4"}, "[24]": {"system": "Streptomyces coelicolor", "test": "Ratio of MIC for Streptomyces coelicolor B725 harboring trpRS2 Q13K mutant ORF to MIC for Streptomyces coelicolor B725", "outline": "as §4"}, "[25]": {"system": "Streptomyces coelicolor", "test": "Ratio of MIC for Streptomyces coelicolor B725 harboring trpRS2 L9F/Q13K mutant ORF to MIC for Streptomyces coelicolor B725", "outline": "as §4"}, "[26]": {"system": "Streptomyces coelicolor", "test": "Ratio of MIC for Streptomyces coelicolor B725 harboring trpRS2 L9F/H48Q mutant ORF to MIC for Streptomyces coelicolor B725", "outline": "as §4"}, "[27]": {"system": "Streptomyces coelicolor", "test": "Ratio of MIC for Streptomyces coelicolor B725 harboring trpRS2 locus to MIC for Streptomyces coelicolor B725", "outline": "as §4"}, "[28]": {"system": "Streptomyces coelicolor", "test": "Ratio of MIC for Streptomyces coelicolor B725 harboring trpRS2 C(-17)A locus to MIC for Streptomyces coelicolor B725", "outline": "as §4"}, "[29]": {"system": "Streptomyces coelicolor", "test": "Ratio of MIC for Streptomyces coelicolor B725 harboring trpRS2 C(-17)A/L9F locus to MIC for Streptomyces coelicolor B725", "outline": "as §4"}, "[30]": {"system": "Streptomyces coelicolor", "test": "Ratio of MIC for Streptomyces coelicolor B725 harboring trpRS2 C(-17)A/H48Q locus to MIC for Streptomyces coelicolor B725", "outline": "as §4"}, "[31]": {"system": "Streptomyces coelicolor", "test": "Ratio of MIC for Streptomyces coelicolor B725 harboring trpRS2 G(-13)T locus to MIC for Streptomyces coelicolor B725", "outline": "as §4"}, "[32]": {"system": "Streptomyces coelicolor", "test": "Ratio of MIC for Streptomyces coelicolor B725 harboring trpRS2 G(-13)T/L9F locus to MIC for Streptomyces coelicolor B725", "outline": "as §4"}, "[33]": {"system": "Streptomyces coelicolor", "test": "Ratio of MIC for Streptomyces coelicolor B725 harboring trpRS2 G(-13)T/H48Q locus to MIC for Streptomyces coelicolor B725", "outline": "as §4"}, "[34]": {"system": "Streptomyces coelicolor", "test": "Ratio of MIC for Streptomyces coelicolor B725 overexpressing tryptophanyl-tRNA synthetase gene to MIC for Streptomyces coelicolor B725", "outline": "as §4"}}}
{"smiles": "CNC1=NC(=O)[C@H]([C@H](C)c2c[nH]c3ccccc23)O1", "note": "[INDOMYCIN]", "values": [{"measurement": "MIC", "setting": "[1]", "result": "> 150", "unit": "µg/mL"}, {"measurement": "MIC", "setting": "[2]", "result": 0.25, "unit": "µg/mL"}, {"measurement": "MIC", "setting": "[3]", "result": 10, "unit": "µg/mL"}, {"measurement": "MIC", "setting": "[4]", "result": 5, "unit": "µg/mL"}, {"measurement": "MIC", "setting": "[5]", "result": 15, "unit": "µg/mL"}, {"measurement": "MIC", "setting": "[6]", "result": 0.25, "unit": "µg/mL"}, {"measurement": "MIC", "setting": "[7]", "result": 5, "unit": "µg/mL"}, {"measurement": "MIC", "setting": "[8]", "result": "> 75", "unit": "µg/mL"}, {"measurement": "MIC", "setting": "[9]", "result": "> 75", "unit": "µg/mL"}, {"measurement": "MIC", "setting": "[10]", "result": 3, "unit": "µg/mL"}, {"measurement": "MIC", "setting": "[11]", "result": 8, "unit": "µg/mL"}, {"measurement": "MIC", "setting": "[12]", "result": "> 75", "unit": "µg/mL"}, {"measurement": "MIC", "setting": "[13]", "result": 0.25, "unit": "µg/mL"}, {"measurement": "MIC", "setting": "[14]", "result": 2, "unit": "µg/mL"}, {"measurement": "MIC", "setting": "[15]", "result": 5, "unit": "µg/mL"}, {"measurement": "MIC", "setting": "[16]", "result": "> 75", "unit": "µg/mL"}, {"measurement": "MIC", "setting": "[17]", "result": 5, "unit": "µg/mL"}, {"measurement": "MIC", "setting": "[18]", "result": 12, "unit": "µg/mL"}, {"measurement": "MIC", "setting": "[19]", "result": "> 75", "unit": "µg/mL"}, {"measurement": "fold change (FC)", "setting": "[20]", "result": 1}, {"measurement": "fold change (FC)", "setting": "[21]", "result": 20}, {"measurement": "fold change (FC)", "setting": "[22]", "result": ">300"}, {"measurement": "fold change (FC)", "setting": "[23]", "result": ">300"}, {"measurement": "fold change (FC)", "setting": "[24]", "result": 12}, {"measurement": "fold change (FC)", "setting": "[25]", "result": 32}, {"measurement": "fold change (FC)", "setting": "[26]", "result": ">300"}, {"measurement": "fold change (FC)", "setting": "[27]", "result": 1}, {"measurement": "fold change (FC)", "setting": "[28]", "result": 8}, {"measurement": "fold change (FC)", "setting": "[29]", "result": 20}, {"measurement": "fold change (FC)", "setting": "[30]", "result": ">300"}, {"measurement": "fold change (FC)", "setting": "[31]", "result": 20}, {"measurement": "fold change (FC)", "setting": "[32]", "result": 48}, {"measurement": "fold change (FC)", "setting": "[33]", "result": ">300"}, {"measurement": "fold change (FC)", "setting": "[34]", "result": 60}]}
